Experimental data: ChEMBL document CHEMBL5653631, “A Potent and Selective ULK1 Inhibitor Suppresses Autophagy and Sensitizes Cancer Cells to Nutrient Stress” (iScience, 2018)

Columns and labels:
[1] = target: Serine/threonine-protein kinase SBK1 (Homo sapiens) (UniProt Q52WX2); assay: Inhibition of human recombinant SBK1 at 15 nM in presence of ATP by radiometric assay relative to control
[2] = target: T1, Serine/threonine-protein kinase Sgk3 (Homo sapiens) (UniProt Q96BR1); assay: Inhibition of human recombinant SGK3 at 15 nM in presence of ATP by radiometric assay relative to control
T1 sequence (whole entry): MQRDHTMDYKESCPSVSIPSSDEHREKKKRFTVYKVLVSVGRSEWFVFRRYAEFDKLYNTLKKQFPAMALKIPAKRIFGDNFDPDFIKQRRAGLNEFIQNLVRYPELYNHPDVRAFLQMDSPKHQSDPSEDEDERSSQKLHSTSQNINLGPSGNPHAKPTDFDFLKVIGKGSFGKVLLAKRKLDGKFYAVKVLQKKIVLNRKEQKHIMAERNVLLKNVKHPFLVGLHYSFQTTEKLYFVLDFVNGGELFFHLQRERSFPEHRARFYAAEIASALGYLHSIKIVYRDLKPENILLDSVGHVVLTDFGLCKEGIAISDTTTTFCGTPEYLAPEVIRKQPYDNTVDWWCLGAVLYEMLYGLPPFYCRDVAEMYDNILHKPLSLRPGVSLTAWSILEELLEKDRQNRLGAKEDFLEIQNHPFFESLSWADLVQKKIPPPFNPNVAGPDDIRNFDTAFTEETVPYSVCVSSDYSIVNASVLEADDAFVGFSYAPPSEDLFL

[3] = target: Dual specificity protein kinase CLK1 (Homo sapiens) (UniProt P49759); assay: Inhibition of human recombinant CLK1 at 15 nM related to control ULK1
Sequence of Dual specificity protein kinase CLK1 (Homo sapiens) (P49759 whole entry, looked up): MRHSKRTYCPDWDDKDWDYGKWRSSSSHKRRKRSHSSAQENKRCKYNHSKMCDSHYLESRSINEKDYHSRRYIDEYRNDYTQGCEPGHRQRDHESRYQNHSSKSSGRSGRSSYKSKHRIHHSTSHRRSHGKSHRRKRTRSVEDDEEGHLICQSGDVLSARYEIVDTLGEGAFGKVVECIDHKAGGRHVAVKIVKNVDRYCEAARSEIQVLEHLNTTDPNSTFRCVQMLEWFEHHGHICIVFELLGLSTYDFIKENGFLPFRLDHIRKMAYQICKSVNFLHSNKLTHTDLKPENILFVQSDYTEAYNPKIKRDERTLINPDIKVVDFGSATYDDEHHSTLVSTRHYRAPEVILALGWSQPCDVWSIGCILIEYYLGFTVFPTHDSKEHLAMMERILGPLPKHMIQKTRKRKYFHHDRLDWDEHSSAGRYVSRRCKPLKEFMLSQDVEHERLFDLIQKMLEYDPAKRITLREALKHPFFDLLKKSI

[4] = target: T2, Serine/threonine-protein kinase tousled-like 1 (Homo sapiens) (UniProt Q9UKI8); assay: Inhibition of human recombinant TLK1 at 15 nM related to control ULK1
T2 sequence (whole entry): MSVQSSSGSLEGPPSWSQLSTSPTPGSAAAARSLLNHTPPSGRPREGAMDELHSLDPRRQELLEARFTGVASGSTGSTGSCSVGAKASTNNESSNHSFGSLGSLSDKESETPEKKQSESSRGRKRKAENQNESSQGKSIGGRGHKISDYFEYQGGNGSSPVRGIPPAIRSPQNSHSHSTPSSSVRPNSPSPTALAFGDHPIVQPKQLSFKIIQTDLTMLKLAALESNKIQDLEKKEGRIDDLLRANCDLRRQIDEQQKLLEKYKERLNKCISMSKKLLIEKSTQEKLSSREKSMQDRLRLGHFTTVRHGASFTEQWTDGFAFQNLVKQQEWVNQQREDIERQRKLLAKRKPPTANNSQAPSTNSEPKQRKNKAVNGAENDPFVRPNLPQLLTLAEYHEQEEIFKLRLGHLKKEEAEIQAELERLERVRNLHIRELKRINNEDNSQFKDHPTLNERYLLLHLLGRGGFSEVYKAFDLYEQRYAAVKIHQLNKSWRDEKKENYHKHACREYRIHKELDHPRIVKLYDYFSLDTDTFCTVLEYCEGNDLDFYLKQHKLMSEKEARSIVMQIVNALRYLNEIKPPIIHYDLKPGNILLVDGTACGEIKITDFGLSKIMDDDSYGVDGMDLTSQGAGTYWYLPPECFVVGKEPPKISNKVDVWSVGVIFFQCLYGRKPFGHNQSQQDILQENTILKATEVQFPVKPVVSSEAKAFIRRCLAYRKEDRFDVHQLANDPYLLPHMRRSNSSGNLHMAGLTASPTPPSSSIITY

[5] = target: T3, Activin receptor type-1B (Homo sapiens) (UniProt P36896); assay: Inhibition of human recombinant ALK4 at 40 nM related to control ULK1
T3 sequence (whole entry): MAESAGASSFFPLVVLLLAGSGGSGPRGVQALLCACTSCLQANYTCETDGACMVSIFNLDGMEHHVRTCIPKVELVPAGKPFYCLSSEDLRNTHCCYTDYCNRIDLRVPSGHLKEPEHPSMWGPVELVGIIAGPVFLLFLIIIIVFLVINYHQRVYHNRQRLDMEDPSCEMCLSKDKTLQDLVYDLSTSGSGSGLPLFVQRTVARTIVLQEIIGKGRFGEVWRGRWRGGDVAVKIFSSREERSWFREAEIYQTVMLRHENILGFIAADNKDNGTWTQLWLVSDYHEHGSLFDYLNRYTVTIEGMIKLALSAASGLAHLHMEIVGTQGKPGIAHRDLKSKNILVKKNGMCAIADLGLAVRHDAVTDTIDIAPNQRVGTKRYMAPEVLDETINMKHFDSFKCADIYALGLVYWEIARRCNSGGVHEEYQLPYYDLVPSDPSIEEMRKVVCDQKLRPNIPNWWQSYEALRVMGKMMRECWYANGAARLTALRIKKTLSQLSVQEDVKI
Method in brief: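 Radiometric activity assays in a panel of 327 human recombinant kinases, each run in duplicate at one inhibitor concentration. Activity remaining is expressed as percent of vehicle control, and percent inhibition is calculated as 100% minus percent activity remaining.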

[6] = target: T4, Tyrosine-protein kinase receptor TYRO3 (Homo sapiens) (UniProt Q06418); assay: Inhibition of human recombinant TYRO3 at 40 nM related to control ULK1
T4 sequence (whole entry): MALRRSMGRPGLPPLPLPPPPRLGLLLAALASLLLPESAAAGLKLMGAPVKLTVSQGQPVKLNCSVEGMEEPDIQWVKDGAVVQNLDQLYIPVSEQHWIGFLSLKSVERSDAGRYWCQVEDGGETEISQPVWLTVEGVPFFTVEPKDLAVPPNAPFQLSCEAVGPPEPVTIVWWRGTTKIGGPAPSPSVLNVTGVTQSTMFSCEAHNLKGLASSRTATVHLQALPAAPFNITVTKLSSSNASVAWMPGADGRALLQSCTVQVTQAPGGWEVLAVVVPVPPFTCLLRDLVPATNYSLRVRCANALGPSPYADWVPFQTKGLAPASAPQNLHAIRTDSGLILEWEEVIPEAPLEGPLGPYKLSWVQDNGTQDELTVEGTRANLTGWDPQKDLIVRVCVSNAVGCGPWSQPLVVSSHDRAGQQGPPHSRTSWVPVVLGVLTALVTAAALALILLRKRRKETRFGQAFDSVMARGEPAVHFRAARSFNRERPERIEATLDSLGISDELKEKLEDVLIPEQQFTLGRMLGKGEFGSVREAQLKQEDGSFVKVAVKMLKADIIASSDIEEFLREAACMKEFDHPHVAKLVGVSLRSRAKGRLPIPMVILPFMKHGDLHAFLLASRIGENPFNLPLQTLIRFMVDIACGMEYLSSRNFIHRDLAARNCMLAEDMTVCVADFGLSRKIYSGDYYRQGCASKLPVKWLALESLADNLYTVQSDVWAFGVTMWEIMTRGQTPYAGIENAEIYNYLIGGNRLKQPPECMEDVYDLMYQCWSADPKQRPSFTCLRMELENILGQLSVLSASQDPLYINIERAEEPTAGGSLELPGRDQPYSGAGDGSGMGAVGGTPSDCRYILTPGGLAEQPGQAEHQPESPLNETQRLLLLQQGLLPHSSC

Sequence of Serine/threonine-protein kinase SBK1 (Homo sapiens) (Q52WX2 whole entry): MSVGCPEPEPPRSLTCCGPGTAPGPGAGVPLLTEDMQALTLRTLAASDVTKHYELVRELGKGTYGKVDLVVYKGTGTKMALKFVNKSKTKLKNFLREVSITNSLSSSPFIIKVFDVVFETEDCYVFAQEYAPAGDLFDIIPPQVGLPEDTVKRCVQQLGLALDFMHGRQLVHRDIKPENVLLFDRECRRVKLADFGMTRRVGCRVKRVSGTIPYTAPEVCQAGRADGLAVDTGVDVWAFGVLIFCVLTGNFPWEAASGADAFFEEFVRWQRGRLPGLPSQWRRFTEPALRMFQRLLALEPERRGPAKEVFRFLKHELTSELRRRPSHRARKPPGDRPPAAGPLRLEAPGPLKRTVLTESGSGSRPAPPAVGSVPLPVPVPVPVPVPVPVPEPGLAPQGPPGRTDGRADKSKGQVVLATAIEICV

Row | Structure (SMILES) | inhibition [1] [%] | inhibition [2] [%] | fold change (FC) [3] | fold change (FC) [4] | fold change (FC) [5] | fold change (FC) [6]
1 | CC(C)[C@H](NC(=O)c1cc(-c2cnn3cc(-c4ccc(OCCN5CCCCC5)cc4)cnc23)cs1)C(F)(F)F | 5 | 4 | 0.95 | 0 |  | 
2 | O=C(N[C@@H](C1CC1)C(F)(F)F)c1cc(-c2cnn3cc(-c4ccc(F)cc4)cnc23)cs1 |  |  |  |  | 0 | 0
